Values after ≈ are worked out from the molar mass of the structure shown. Active and inactive are the calls of the source. A value given as a limit tells only on which side of the number the result lay.

The values that follow come from ChEMBL document CHEMBL4725360, “Optimization of Acetazolamide-Based Scaffold as Potent Inhibitors of Vancomycin-Resistant Enterococcus” (J Med Chem, 2020).

Data set [1] relates to Enterococcus faecium. Description: Antibacterial activity against Enterococcus faecium NR-31903 incubated for 18 to 20 hrs under aerobic condition by CLSI protocol based broth microdilution assay. Format: functional. The settings on record: time hrs 18-20. The method, boiled down:
(§1)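 Broth microdilution per CLSI. Strains grown aerobically overnight on trypticase soy agar at 37 °C. Inoculum set to 0.5 McFarland, diluted in trypticase soy broth to about 5 × 10⁵ CFU/mL. Agents serially diluted, plates incubated aerobically at 37 °C for 18–20 h. MIC is the lowest concentration with no visible growth. Compound stocks 10 mg/mL in DMSO.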
Background: Broth dilution looks for growth in wells or tubes with falling amounts of substance.

The subject of data set [2] is Enterococcus faecium. Description: Antibacterial activity against Enterococcus faecium NR-28978 incubated for 18 to 20 hrs under aerobic condition by CLSI protocol based broth microdilution assay. Format: functional. Conditions: time hrs 18-20. The gist of the method:
as §1

The subject of data set [3] is Enterococcus faecium. Description: Antibacterial activity against Enterococcus faecium HM965 incubated for 18 to 20 hrs under aerobic condition by CLSI protocol based broth microdilution assay. Format: functional. Conditions: time hrs 18-20. The gist of the method: as §1
The test system of data set [4] is Enterococcus faecium. Description: Antibacterial activity against Enterococcus faecium NR-31914 incubated for 18 to 20 hrs under aerobic condition by CLSI protocol based broth microdilution assay. The settings on record: time hrs 18-20. Format: functional. The method, boiled down:
as §1

Data set [5] deals with Enterococcus faecium. Description: Antibacterial activity against Enterococcus faecium NR-32065 incubated for 18 to 20 hrs under aerobic condition by CLSI protocol based broth microdilution assay. Format: functional. Conditions: time hrs 18-20. The method, boiled down: as §1
Data set [6] relates to Enterococcus faecium. Description: Antibacterial activity against Enterococcus faecium HM968 incubated for 18 to 20 hrs under aerobic condition by CLSI protocol based broth microdilution assay. Format: functional. The settings on record: time hrs 18-20. The method, boiled down: as §1
The test system of data set [7] is Caco-2. Description: Cytotoxicity against human Caco2 cells at 128 ug/ml incubated for 2 hrs by MTS assay. Format: cell-based. The settings on record: caco-2, 2 h, dose 128 µg/ml. The gist of the method:
(§2)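 Caco-2 cells maintained in DMEM with 10% FBS, non-essential amino acids and penicillin-streptomycin at 37 °C, 5% CO₂. Compound exposure for 2 h in serum-free medium at several concentrations; DMSO-matched controls. Viability expressed relative to DMSO controls (mean ± SD), and CC₅₀ derived.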

The test system of data set [8] is Enterococcus faecium. Description: Antibacterial activity against Enterococcus faecium NR-31971 incubated for 18 to 20 hrs under aerobic condition by CLSI protocol based broth microdilution assay. Format: functional. Conditions: time hrs 18-20. The method, boiled down:
as §1

In data set [9] the test system is Enterococcus faecalis. Description: Antibacterial activity against Enterococcus faecalis HM-335 incubated for 18 to 20 hrs under aerobic condition by CLSI protocol based broth microdilution assay. Format: functional. The settings on record: time hrs 18-20. The method, boiled down:
as §1

In data set [10] the test system is Enterococcus faecium. Description: Inhibition of carbonic anhydrase in Enterococcus faecium ATCC 700221 assessed as antibacterial activity incubated for 18 to 20 hrs in presence of ambient air by CLSI protocol based broth microdilution assay. The settings on record: time hrs 18-20. The method, boiled down:
(§3)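 CLSI broth microdilution: inoculum about 5 × 10⁵ CFU/mL in trypticase soy broth with serial dilutions of agents. Paired plates incubated at 37 °C for 18–20 h, one set in ambient air ("normal"), the other under 5% CO₂. MIC is the lowest concentration completely inhibiting visible growth.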

Data set [11] relates to Enterococcus faecalis. Description: Antibacterial activity against Enterococcus faecalis HM-334 incubated for 18 to 20 hrs under aerobic condition by CLSI protocol based broth microdilution assay. Format: functional. Conditions: time hrs 18-20. The gist of the method: as §1
The nature of data set [12]: Cytotoxicity against human Caco2 cells incubated for 2 hrs by MTS assay. Format: cell-based. Conditions: Caco-2 cells. The gist of the method: as §2
In general terms: Tetrazolium assays rely on reduction of a dye to a coloured formazan, in cell work by metabolically active cells.

Data set [13] deals with Enterococcus faecium. Description: Antibacterial activity against Enterococcus faecium NR-32052 incubated for 18 to 20 hrs under aerobic condition by CLSI protocol based broth microdilution assay. Format: functional. The settings on record: time hrs 18-20. The gist of the method: as §1
Data set [14] has as its system Enterococcus faecium. Description: Antibacterial activity against Enterococcus faecium NR-31916 incubated for 18 to 20 hrs under aerobic condition by CLSI protocol based broth microdilution assay. Conditions: time hrs 18-20. Format: functional. The method, boiled down:
as §1

In data set [15] the test system is Enterococcus faecium. Description: Inhibition of carbonic anhydrase in Enterococcus faecium ATCC 700221 assessed as antibacterial activity incubated for 18 to 20 hrs in presence of 5% CO2 by CLSI protocol based broth microdilution assay. Conditions: time hrs 18-20. The gist of the method: as §3
The test system of data set [16] is Enterococcus faecium. Description: Antibacterial activity against Enterococcus faecium NR-31972 incubated for 18 to 20 hrs under aerobic condition by CLSI protocol based broth microdilution assay. The settings on record: time hrs 18-20. Format: functional. The gist of the method: as §1
In data set [17] the test system is Enterococcus faecalis. Description: Antibacterial activity against Enterococcus faecalis NR-31975 incubated for 18 to 20 hrs under aerobic condition by CLSI protocol based broth microdilution assay. Format: functional, organism-based. Conditions: time hrs 18-20. The method, boiled down: as §1
Data set [18] has as its system Enterococcus faecalis. Description: Antibacterial activity against Enterococcus faecalis NR-31970 incubated for 18 to 20 hrs under aerobic condition by CLSI protocol based broth microdilution assay. Conditions: time hrs 18-20. Format: functional, organism-based. The gist of the method: as §1

What is called MIC is the smallest concentration in the dilution series that meets the test's criterion for growth inhibition. Usually CC50 stands for the concentration at which the toxic effect on the cells reaches its halfway point. Read a low CC50 as harm at low concentration. As to `NS(=O)(=O)c1nnc(NC(=O)CCc2ccccc2)s1`, the MIC in data set [1] amounted to 0.25 µg/mL (≈ 0.8 µM); in data set [2], 0.5 µg/mL (≈ 1.6 µM); in data set [3], 0.06 µg/mL (≈ 0.192 µM); in data set [4] it was 0.25 µg/mL (≈ 0.8 µM); in data set [5] it was 0.125 µg/mL (≈ 0.4 µM); in [6], 0.25 µg/mL (≈ 0.8 µM). Also, the MIC in [8] worked out at 0.125 µg/mL (≈ 0.4 µM); in data set [9] it was 0.125 µg/mL (≈ 0.4 µM); in [11], 0.015 µg/mL (≈ 0.048 µM); in data set [13], 0.5 µg/mL (≈ 1.6 µM); in [14], 0.125 µg/mL (≈ 0.4 µM); in [16], 0.125 µg/mL (≈ 0.4 µM). The Activity result in data set [7] is listed as “Non-Toxic”. Moreover, the inhibition entry in data set [10] was “Active”. The same compound gave a CC50 at 2 h in [12] above 128 µg/mL. In addition, in [15], the inhibition entry is “inactive”.
Consider `NS(=O)(=O)c1nnc(NCc2ccccc2)s1`, for which the MIC in data set [3] was above 64 µg/mL.
The same measure, in the same setting: with `NS(=O)(=O)c1nnc(NCC2CCCCC2)s1` the figure was above 64 µg/mL.
`CCCC(=O)Nc1nnc(S(N)(=O)=O)s1`: 0.5 µg/mL (≈ 2 µM) was the least that counted as inhibitory in [3] (MIC). The inhibition result in data set [10] is “Active”. Moreover, the inhibition entry in data set [15] was “inactive”.
In [3], `CC(=O)Nc1nnc(S(C)(=O)=O)s1` came in with an MIC above 64 µg/mL.
Turning to `CC(C)CC(=O)Nc1nnc(S(N)(=O)=O)s1`, the outcome in [17] and in data set [18] was Active. The MIC in [1] was found to be 0.125 µg/mL (≈ 0.473 µM); in [2] it was 0.25 µg/mL (≈ 0.946 µM); in [3], 0.125 µg/mL (≈ 0.473 µM); in data set [4], 0.25 µg/mL (≈ 0.946 µM); in data set [5], 0.25 µg/mL (≈ 0.946 µM); in data set [6], 0.125 µg/mL (≈ 0.473 µM). Moreover, the MIC in data set [8] is 0.5 µg/mL (≈ 1.89 µM); in data set [9] it was 0.125 µg/mL (≈ 0.473 µM); in data set [11] it was 0.5 µg/mL (≈ 1.89 µM); in [13], 0.125 µg/mL (≈ 0.473 µM); in [14], 0.125 µg/mL (≈ 0.473 µM); in [16], 0.5 µg/mL (≈ 1.89 µM). Moreover, the Activity result in data set [7] is reported as “Non-Toxic”. For the same compound, in data set [12], the CC50 at 2 h is above 128 µg/mL.
Turning to `CC(=O)Nc1ncc(S(N)(=O)=O)s1`, the MIC in data set [3] was above 64 µg/mL.
`CN[C@H](CC(C)C)C(=O)N[C@H]1C(=O)N[C@@H](CC(N)=O)C(=O)N[C@H]2C(=O)N[C@H]3C(=O)N[C@H](C(=O)N[C@H](C(=O)O)c4cc(O)cc(O)c4-c4cc3ccc4O)[C@H](O)c3ccc(c(Cl)c3)Oc3cc2cc(c3O[C@@H]2O[C@H](CO)[C@@H](O)[C@H](O)[C@H]2O[C@H]2C[C@](C)(N)[C@H](O)[C@H](C)O2)Oc2ccc(cc2Cl)[C@H]1O` [VANCOMYCIN]: the MIC in data set [1] is above 64 µg/mL; in [2] it was 32 µg/mL (≈ 22.1 µM); in [4], 64 µg/mL (≈ 44.2 µM); in data set [5], 64 µg/mL (≈ 44.2 µM); in [6], 64 µg/mL (≈ 44.2 µM); in data set [8], 64 µg/mL (≈ 44.2 µM). Besides, the MIC was above 64 µg/mL in [9], 64 µg/mL (≈ 44.2 µM) in data set [13], above 64 µg/mL in [14] and above 64 µg/mL in data set [16].
Consider `CN1CCN(CC(=O)Nc2nnc(S(N)(=O)=O)s2)CC1`, for which inhibition of growth in [3] (MIC) required 8 µg/mL (≈ 25 µM). Further, the inhibition result in data set [10] is “Active”. In data set [15], the inhibition entry was “inactive”.
Turning to `NS(=O)(=O)c1nnc(NC(=O)C2CCCCC2)s1`, the outcome in data set [17] and in data set [18] was Active. Further, the MIC in data set [1] worked out at 0.5 µg/mL (≈ 1.72 µM); in data set [2], 0.5 µg/mL (≈ 1.72 µM); in data set [3], 0.25 µg/mL (≈ 0.861 µM); in data set [4], 0.5 µg/mL (≈ 1.72 µM); in [5], 0.5 µg/mL (≈ 1.72 µM); in data set [6], 0.5 µg/mL (≈ 1.72 µM). The MIC was found to be 0.5 µg/mL (≈ 1.72 µM) in data set [8]; 0.5 µg/mL (≈ 1.72 µM) in data set [9]; 0.25 µg/mL (≈ 0.861 µM) in data set [11]; 0.5 µg/mL (≈ 1.72 µM) in data set [13]; 0.25 µg/mL (≈ 0.861 µM) in data set [14]; 0.25 µg/mL (≈ 0.861 µM) in data set [16]. Also, the Activity entry in data set [7] is recorded as “Non-Toxic”. For the same compound, the CC50 at 2 h in [12] is above 128 µg/mL.
Consider `NS(=O)(=O)c1nnc(NC(=O)C2CC2)s1`, for which the outcome in data set [17] and in data set [18] was Active. The compound further gave an MIC in [3] of 2 µg/mL (≈ 8.06 µM).
In data set [3], `CCNc1nnc(S(N)(=O)=O)s1` had an MIC above 64 µg/mL.
Still for that read-out and setting: the value for `CC(=O)Nc1ccc(S(N)(=O)=O)cc1` was above 64 µg/mL.
